In ChEMBL document CHEMBL4371061, “Identification of novel triazole inhibitors of Wnt/β-catenin signaling based on the Niclosamide chemotype” (Bioorg Med Chem Lett, 2019):
Active and inactive are the calls of the source. The rule behind the calls is not given here.

Legend:
[1] = molecular target: Frizzled-1 (Homo sapiens) (UniProt Q9UP38); assay: Induction of GFP-tagged Fzd1 (unknown origin) internalization expressed in human U2OS cells at 12.5 after 6 hrs by confocal microscopic method relative to control; assay type: cell-based
Frizzled-1 (Homo sapiens), sequence (Q9UP38 70-647 limits assumed): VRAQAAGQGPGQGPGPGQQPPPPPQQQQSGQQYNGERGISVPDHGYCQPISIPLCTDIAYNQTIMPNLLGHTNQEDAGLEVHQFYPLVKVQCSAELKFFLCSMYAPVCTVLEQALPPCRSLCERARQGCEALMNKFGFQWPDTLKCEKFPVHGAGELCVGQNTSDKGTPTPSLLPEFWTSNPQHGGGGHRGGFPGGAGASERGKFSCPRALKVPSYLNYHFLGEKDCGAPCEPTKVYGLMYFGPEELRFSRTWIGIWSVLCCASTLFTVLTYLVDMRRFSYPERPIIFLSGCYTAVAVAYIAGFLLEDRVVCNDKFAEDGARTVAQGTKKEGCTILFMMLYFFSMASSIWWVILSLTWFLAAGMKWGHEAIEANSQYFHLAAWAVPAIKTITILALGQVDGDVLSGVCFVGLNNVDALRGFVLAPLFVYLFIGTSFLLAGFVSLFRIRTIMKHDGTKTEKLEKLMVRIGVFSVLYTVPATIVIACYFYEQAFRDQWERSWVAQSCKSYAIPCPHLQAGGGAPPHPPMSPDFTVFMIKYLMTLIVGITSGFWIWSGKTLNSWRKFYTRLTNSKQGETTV
Summary of the method: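 U2OS cells stably expressing Frizzled1-GFP were exposed to compound for 6 h, fixed and imaged by confocal microscopy. Punctate was scored visually against DMSO control: similar to control = 0, trace = 1, moderate = 3, strong = 5.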

SW480 [2] = assay: Inhibition of Wnt/beta-catenin signaling pathway in human SW480 whole cell lysate harboring APC mutation assessed as reduction in c-Myc protein expression at 5 uM after 18 hrs by Western blot analysis relative to control; assay type: subcellular
Summary of the method: (§1)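 Cells were treated with 5 μM compound in DMSO, or DMSO alone, for 18 h. Cytosolic fraction and whole-cell lysate were immunoblotted for target proteins with β-actin as loading control. Band levels were normalized to β-actin and expressed as percent of the DMSO-treated control.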

Homo sapiens [3] = organism: Homo sapiens; assay: Inhibition of Wnt/beta-catenin signaling pathway in human HCT116 cells cytosol lysate harboring beta-catenin mutation assessed as reduction in beta-catenin protein expression at 5 uM after 18 hrs by Western blot analysis relative to control; assay type: subcellular; summary of the method: as §1
SW480 [4] = assay: Inhibition of Wnt/beta-catenin signaling pathway in human SW480 cells cytosol lysate harboring APC mutation assessed as reduction in beta-catenin protein expression at 5 uM after 18 hrs by Western blot analysis relative to control; assay type: subcellular; summary of the method: as §1
Homo sapiens [5] = organism: Homo sapiens; assay: Inhibition of Wnt/beta-catenin signaling pathway in human HCT116 whole cell lysate harboring beta-catenin mutation assessed as reduction in survivin protein expression at 5 uM after 18 hrs by Western blot analysis relative to control; assay type: subcellular; summary of the method: as §1
[6] = Inhibition of Wnt3A-stimulated Wnt/beta-catenin pathway in HEK293 cells transfected with p8xTOPFlash, Renilla luciferase plasmid pRL-TK and pLKO.1 after 8 hrs by Dual topflash luciferase reporter gene assay; assay type: cell-based; conditions: Homo sapiens, HEK293, 8 h
Summary of the method: (§2)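 HEK293 cells stably carrying a TOPFlash luciferase reporter and a Renilla luciferase control were stimulated with Wnt3A-conditioned medium and given DMSO or compound (0.04–10 μM) for 8 h. Wnt3A plus DMSO was set as 100%. IC50 was fit from mean ± SEM, n 3. Percent inhibition at the two highest concentrations was given when no full curve was obtained.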

SW480 [7] = assay: Inhibition of Wnt/beta-catenin signaling pathway in human SW480 whole cell lysate harboring APC mutation assessed as reduction in cyclin D1 protein expression at 5 uM after 18 hrs by Western blot analysis relative to control; assay type: subcellular; summary of the method: as §1
SW480 [8] = assay: Inhibition of Wnt/beta-catenin signaling pathway in human SW480 whole cell lysate harboring APC mutation assessed as reduction in survivin protein expression at 5 uM after 18 hrs by Western blot analysis relative to control; assay type: subcellular; summary of the method: as §1
Homo sapiens [9] = organism: Homo sapiens; assay: Inhibition of Wnt/beta-catenin signaling pathway in human HCT116 whole cell lysate harboring beta-catenin mutation assessed as reduction in cyclin D1 protein expression at 5 uM after 18 hrs by Western blot analysis relative to control; assay type: subcellular; summary of the method: as §1
Homo sapiens [10] = organism: Homo sapiens; assay: Inhibition of Wnt/beta-catenin signaling pathway in human HCT116 whole cell lysate harboring beta-catenin mutation assessed as reduction in c-Myc protein expression at 5 uM after 18 hrs by Western blot analysis relative to control; assay type: subcellular; summary of the method: as §1
Homo sapiens [11] = organism: Homo sapiens; assay: Inhibition of Wnt/beta-catenin signaling pathway in human HCT116 cells cytosol lysate harboring beta-catenin mutation assessed as reduction in Axin2 protein expression at 5 uM after 18 hrs by Western blot analysis relative to control; assay type: subcellular; summary of the method: as §1
SW480 [12] = assay: Inhibition of Wnt/beta-catenin signaling pathway in human SW480 cells cytosol lysate harboring APC mutation assessed as reduction in Axin2 protein expression at 5 uM after 18 hrs by Western blot analysis relative to control; assay type: subcellular; summary of the method: as §1
HEK293 [13] = assay: Inhibition of Wnt3A-stimulated Wnt/beta-catenin pathway in HEK293 cells transfected with p8xTOPFlash, Renilla luciferase plasmid pRL-TK and pLKO.1 at 10 uM after 8 hrs by Dual topflash luciferase reporter gene assay relative to control; assay type: cell-based; conditions: Homo sapiens; summary of the method: as §2
HEK293 [14] = assay: Inhibition of Wnt3A-stimulated Wnt/beta-catenin pathway in HEK293 cells transfected with p8xTOPFlash, Renilla luciferase plasmid pRL-TK and pLKO.1 at 5 uM after 8 hrs by Dual topflash luciferase reporter gene assay relative to control; assay type: cell-based; conditions: Homo sapiens; summary of the method: as §2
Homo sapiens [15] = organism: Homo sapiens; assay: Inhibition of Wnt/beta-catenin signaling pathway in human HCT116 cells cytosol lysate harboring beta-catenin mutation assessed as reduction in Axin2 protein expression at 5 to 10 uM after 18 hrs by Western blot analysis; assay type: subcellular
Homo sapiens [16] = organism: Homo sapiens; assay: Inhibition of Wnt/beta-catenin signaling pathway in human HCT116 whole cell lysate harboring beta-catenin mutation assessed as reduction in survivin protein expression at 5 to 10 uM after 18 hrs by Western blot analysis; assay type: subcellular
Homo sapiens [17] = organism: Homo sapiens; assay: Inhibition of Wnt/beta-catenin signaling pathway in human HCT116 cells cytosol lysate harboring beta-catenin mutation assessed as reduction in beta-catenin protein expression at 5 to 10 uM after 18 hrs by Western blot analysis; assay type: subcellular
Homo sapiens [18] = organism: Homo sapiens; assay: Inhibition of Wnt/beta-catenin signaling pathway in human HCT116 whole cell lysate harboring beta-catenin mutation assessed as reduction in c-Myc protein expression at 5 to 10 uM after 18 hrs by Western blot analysis; assay type: subcellular
Homo sapiens [19] = organism: Homo sapiens; assay: Inhibition of Wnt/beta-catenin signaling pathway in human HCT116 whole cell lysate harboring beta-catenin mutation assessed as reduction in survivin protein expression at 5 to 10 uM after 18 hrs by Western blot analysis
HEK293 [20] = assay: Inhibition of Wnt3A-stimulated Wnt/beta-catenin pathway in HEK293 cells transfected with p8xTOPFlash, Renilla luciferase plasmid pRL-TK and pLKO.1 assessed as residual activity at 10 uM after 8 hrs by Dual topflash luciferase reporter gene assay relative to control; assay type: cell-based; conditions: Homo sapiens; summary of the method: as §2

Structure (SMILES) | score [1] | inhibition (SW480 [2]) | inhibition (Homo sapiens [3]) | inhibition (SW480 [4]) | inhibition (Homo sapiens [5]) | IC50 [6] | inhibition (SW480 [7]) | inhibition (SW480 [8]) | inhibition (Homo sapiens [9]) | inhibition (Homo sapiens [10]) | inhibition (Homo sapiens [11]) | inhibition (SW480 [12]) | inhibition (HEK293 [13]) | inhibition (HEK293 [14]) | inhibition (Homo sapiens [15]) | inhibition (Homo sapiens [16]) | inhibition (Homo sapiens [17]) | inhibition (Homo sapiens [18]) | inhibition (Homo sapiens [19]) | Activity (HEK293 [20])
O=C(Nc1ccc([N+](=O)[O-])cc1Cl)c1cc(Cl)ccc1O [NICLOSAMIDE] | 5 | 3% | 46% | 74% | 44% | 340 nM | 45% | 41% | 28% | 1% | 35% | 29% |  |  |  |  |  |  |  | 
COc1ccc(-c2nnc(-c3cc(Cl)ccc3O)[nH]2)cc1 | 0 |  |  |  |  |  |  |  |  |  |  |  | 60% | 14% |  |  |  |  |  | 
Oc1ccc(Cl)cc1-c1nnc(-c2ccccc2)[nH]1 | 0 |  |  |  |  | 4020 nM |  |  |  |  |  |  |  |  | Active | Active | Active | Active | Active | 
O=[N+]([O-])c1ccc(-c2nnc(-c3cc(Cl)ccc3O)[nH]2)cc1 | 4 | 2% | 59% | 67% | 38% | 1410 nM | 70% | 38% | 20% | 2% | 75% | 44% |  |  |  |  |  |  |  | 
O=C(NC(=O)c1cc(Cl)ccc1O)c1ccc([N+](=O)[O-])cc1 | 0 |  |  |  |  |  |  |  |  |  |  |  |  |  |  |  |  |  |  | 153%
Oc1ccc(Cl)cc1-c1nnc(-c2ccc(C(F)(F)F)cc2)[nH]1 | 2 | 2% | 6% | 72% | 44% | 2880 nM | 76% | 56% | 17% | 3% | 68% | 58% |  |  |  |  |  |  |  | 
O=C(NCc1ccc([N+](=O)[O-])cc1)c1cc(Cl)ccc1O | 0 |  |  |  |  |  |  |  |  |  |  |  | 43% | 3% |  |  |  |  |  | 
O=[N+]([O-])c1ccc(-c2nnc(-c3cc(Cl)ccc3O)[nH]2)c(Cl)c1 | 5 | 4% | 34% | 69% | 38% | 1840 nM | 57% | 43% | 22% | 3% | 68% | 47% |  |  |  |  |  |  |  | 
Oc1ccc(Cl)cc1-c1nnc(-c2ccc(F)cc2)[nH]1 | 1 |  |  |  |  | 1910 nM |  |  |  |  |  |  |  |  |  |  |  |  |  | 
